Reference: ChEMBL document CHEMBL4665630, “Synthesis and biological evaluation of anthraquinone derivatives as allosteric phosphoglycerate mutase 1 inhibitors for cancer treatment” (Eur J Med Chem, 2019)

Columns and labels:
[1] = molecular target: Phosphoglycerate mutase 1 (Homo sapiens, UniProt P18669); experiment: Inhibition of human recombinant PGAM1 by measuring decrease in OD by enzyme based assay
How it was run: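 C-terminal His6-tagged PGAM1, Ni-NTA purified, 4.6 nM, preincubated with inhibitor in DMSO; coupled enolase/pyruvate kinase M2/LDH system in 100 mM Tris-HCl, 100 mM KCl, 5 mM MgCl2, 1 mM ADP, 0.2 mM NADH, 4 mM 3PG; NADH loss read at 340 nm. Counter-screen without PGAM1 using 4 mM 2PG. Mean ± s.d., n=3.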

[2] = test system: NCI-H1299; experiment: Antiproliferative activity against human H1299 cells assessed as reduction in cell viability measured after 72 hrs by MTT assay; type: functional, cell-based; conditions: NCI-H1299, 72 h
How it was run: (§1)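 Cells grown in RPMI-1640 (H1299, PC9) or F-12K (A549) with 10% FBS and penicillin/streptomycin; 2000 H1299 or A549 or 1000 PC9 cells per well, attached 24 h, exposed to inhibitor 72 h; MTT 0.5 mg/mL for 4 h, absorbance at 570 nm; mean ± s.d., n=3.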

[3] = test system: PC-9; experiment: Antiproliferative activity against human PC-9 cells assessed as reduction in cell viability measured after 72 hrs by MTT assay; type: functional, cell-based; conditions: PC-9, 72 h; how it was run: as §1
[4] = test system: A549; experiment: Antiproliferative activity against human A549 cells assessed as reduction in cell viability measured after 72 hrs by MTT assay; type: functional, cell-based; conditions: A549, 72 h; how it was run: as §1

Chain of Phosphoglycerate mutase 1 (P18669 whole entry): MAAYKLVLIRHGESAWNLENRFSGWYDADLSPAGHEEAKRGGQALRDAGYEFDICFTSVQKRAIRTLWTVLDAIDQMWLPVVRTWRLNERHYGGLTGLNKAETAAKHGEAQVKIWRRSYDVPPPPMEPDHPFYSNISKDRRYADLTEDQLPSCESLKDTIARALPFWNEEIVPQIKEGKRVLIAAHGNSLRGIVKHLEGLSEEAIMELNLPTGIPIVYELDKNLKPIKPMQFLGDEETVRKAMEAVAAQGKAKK

Row | IC50 [1] [µM] | IC50 [2] [µM] | IC50 [3] [µM] | IC50 [4] [µM] | SMILES
1 | 2.86 | 20 | – | – | COc1ccc(S(=O)(=O)Nc2cc3c(c(O)c2O)C(=O)c2ccccc2C3=O)c(OC)c1
2 | 0.55 | 13 | 17.5 | 21.6 | O=C1c2ccccc2C(=O)c2c1cc(NS(=O)(=O)c1ccc(Cl)c(C(F)(F)F)c1)c(O)c2O
3 | 0.36 | 7.7 | 15.7 | 25.4 | Cc1ccc(S(=O)(=O)Nc2cc3c(c(O)c2O)C(=O)c2ccccc2C3=O)cc1
4 | 0.55 | 17.7 | 16.1 | 12.2 | O=C1c2ccccc2C(=O)c2c1cc(NS(=O)(=O)c1ccc(Cl)s1)c(O)c2O
5 | 0.84 | 25.8 | – | – | O=C1c2ccccc2C(=O)c2c1cc(NS(=O)(=O)c1cccs1)c(O)c2O

The remaining lines, values behind:

Row | SMILES | IC50 [1] [µM] | IC50 [2] [µM] | IC50 [3] [µM] | IC50 [4] [µM]
6 | CN1CCN(c2ccc(S(=O)(=O)Nc3cc4c(c(O)c3O)C(=O)c3ccccc3C4=O)cc2)CC1 | > 10 | – | – | –
7 | O=C1c2ccccc2C(=O)c2c1cc(NS(=O)(=O)C1CCCCC1)c(O)c2O | 1.75 | 21.8 | – | –
8 | CN(C)S(=O)(=O)Nc1cc2c(c(O)c1O)C(=O)c1ccccc1C2=O | > 10 | – | – | –
9 | O=C1c2ccccc2C(=O)c2c1cc(NS(=O)(=O)c1ccc3ccccc3c1)c(O)c2O | 0.19 | 8.7 | 4.7 | > 100
10 | CCCCS(=O)(=O)Nc1cc2c(c(O)c1O)C(=O)c1ccccc1C2=O | 2.05 | 38.8 | – | –
11 | CC1CC(C)CN(c2ccc(S(=O)(=O)Nc3cc4c(c(O)c3O)C(=O)c3ccccc3C4=O)cc2)C1 (configuration not stated) | 2.6 | 10.3 | 11.6 | 9.2
12 | COc1ccc(S(=O)(=O)Nc2cc3c(c(O)c2O)C(=O)c2ccccc2C3=O)cc1OC | 2.81 | 26.7 | – | –
